pIC50: −log10 of the molar value.
Key:
[1] = test system: Mycobacterium tuberculosis; assay: Antimycobacterial activity against Mycobacterium tuberculosis H37Rv assessed as inhibition of microbial growth incubated for 1 week by alamar blue based assay; format: functional; settings: 168 h, time 1 weeks
In short: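 M. tuberculosis H37Rv by Microplate Alamar Blue Assay; MIC reported in μg/mL, with isoniazid, rifampicin and ethambutol run as standard drugs.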

[2] = Cytotoxicity against mouse RAW264.7 cells assessed as reduction in cell viability at 50 ug/ml incubated for 72 to 96 hrs by MTT assay; format: cell-based; settings: at 50 µg/mL, time 72-96 hrs, read-out: INH
[3] = target: T1, Enoyl-[acyl-carrier-protein] reductase [NADH] (Mycobacterium tuberculosis, UniProt P9WGR1); assay: Inhibition of recombinant Mycobacterium tuberculosis His6-tagged InHA expressed in Escherichia coli BL21 using trans-2-dodecenoyl-Coenzyme A as substrate
T1 sequence (P9WGR1 whole entry): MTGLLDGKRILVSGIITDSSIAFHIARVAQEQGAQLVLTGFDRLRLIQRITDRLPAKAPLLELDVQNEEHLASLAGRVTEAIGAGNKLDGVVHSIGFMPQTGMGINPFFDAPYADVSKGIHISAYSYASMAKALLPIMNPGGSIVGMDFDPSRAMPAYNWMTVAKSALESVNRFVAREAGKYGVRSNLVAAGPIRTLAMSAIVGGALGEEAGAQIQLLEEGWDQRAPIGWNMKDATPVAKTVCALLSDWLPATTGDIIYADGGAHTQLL
In short: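 M. tuberculosis InhA screened at 50 μM, and compounds above 70% inhibition also at 5 μM; triclosan positive control; triplicate assays; IC50 from 4-parameter curve fit using at least seven points.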

[4] = test system: Mycobacterium tuberculosis; assay: Antimycobacterial activity against Mycobacterium tuberculosis H37Rv assessed as reduction in colony forming unit at 1 to 10 ug/ml incubated for 7 days in nutrient starvation medium by alamar blue based serial dilution method; format: functional; settings: dose 1-10 µg/ml; time 7 day
In short: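 Culture starved in PBS at 37 °C for six weeks, then exposed to compounds, isoniazid or rifampicin at 10 μg/ml for seven days; persisters counted by MPN assay.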

[5] = test system: Mycobacterium tuberculosis; assay: Antimycobacterial activity against Mycobacterium tuberculosis H37Rv infected in mouse primary macrophage cells assessed as reduction in colony forming unit at 10 uM incubated for 48 hrs followed by macrophage lysis and measured after 3 weeks by alamar blue based serial dilution method; format: functional; settings: time 23 day
In short: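 Macrophages infected with M. tuberculosis, then exposed to compounds at 10 μM final for two days; bacteria suspended in 7H9 broth, serially diluted, plates incubated at 37 °C and growth read after three weeks.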

SMILES	MIC [1]	cytotoxicity at 50 ug/ml [2]	pIC50 [3]	fold change (FC) [4]	fold change (FC) [5]
COc1ccc(NC(=S)Nc2ncccc2C)cc1	45.8 µM	–	–	–	–
O=[N+]([O-])c1ccc(NC(=S)NCc2ccccc2Br)cc1	4.26 µM	24.9%	4.81	–	–
O=[N+]([O-])c1ccc(NC(=S)NCc2ccccc2Cl)cc1	2.42 µM	29.9%	4.75	2.6	1.8
Cc1cccnc1NC(=S)Nc1ccc2ccccc2c1	> 85.3 µM	–	–	–	–
Cc1cccnc1NC(=S)Nc1ccc(Br)cc1	2.42 µM	30.8%	–	–	–
CC[C@@H](CO)NCCN[C@@H](CC)CO [ETHAMBUTOL]	7.6 µM	–	–	–	–
Cc1cccnc1NC(=S)Nc1cc(C(F)(F)F)cc(C(F)(F)F)c1	> 66 µM	–	–	–	–
Cc1cccnc1NC(=S)Nc1ccc(I)cc1	2.11 µM	31.2%	–	2	–
Cc1cccnc1NC(=S)Nc1ccc(Cl)cc1Cl	2.5 µM	34%	–	2.3	1.4
NNC(=O)c1ccncc1 [ISONIAZID]	0.36 µM	–	–	1.4	2.5
O=C(NCc1ccccc1Br)Nc1ccccc1	> 82 µM	–	–	–	–
O=C(NCc1ccccc1Cl)Nc1ccccc1	> 95.8 µM	–	–	–	–
Cc1ccc(NC(=S)Nc2ncccc2C)cc1	97.3 µM	–	–	–	–
Cc1cccnc1NC(=S)Nc1ccccc1	> 103 µM	–	–	–	–
S=C(NCc1ccccc1Cl)Nc1ccccc1	> 90.2 µM	–	–	–	–
Cc1cccnc1NC(=S)Nc1ccc(F)cc1	47.9 µM	–	–	–	–
CO[C@H]1/C=C/O[C@@]2(C)Oc3c(C)c(O)c4c(O)c(c(/C=N/N5CCN(C)CC5)c(O)c4c3C2=O)NC(=O)/C(C)=C\C=C\[C@H](C)[C@H](O)[C@@H](C)[C@@H](O)[C@@H](C)[C@H](OC(C)=O)[C@@H]1C [RIFAMPIN]	0.12 µM	–	–	1.6	–
Cc1cccnc1NC(=S)Nc1ccccc1C(F)(F)F	> 80.4 µM	–	–	–	–
S=C(NCc1ccccc1Br)Nc1ccccc1	> 77.9 µM	–	–	–	–

Reference: ChEMBL document CHEMBL4765327, “Design and synthesis of thiourea-based derivatives as Mycobacterium tuberculosis growth and enoyl acyl carrier protein reductase (InhA) inhibitors” (Eur J Med Chem, 2020)
